For data set [1], the system named is liver cancer cell line (HepG-2). Put plainly: MTT anticancer activity, HepG-2. In kind it is cell-based. The conditions noted are these: Homo sapiens, HepG2, 72 h, read-out: HepG-2 IC50. Put shortly: (§1)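 ATCC-sourced cancer cell lines were used: HepG-2 liver, NFS-60 myeloid leukaemia and PC-3 prostate. Cells were incubated with test compound for 72 h, viability was measured by MTT, and IC50 was derived. Doxorubicin served as reference drug. Results are mean ± SEM; significance was by Tukey post hoc ANOVA.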

The target in data set [2] is T1, PIM-1 kinase (Homo sapiens, UniProt P11309). In kind it is biochemical. Conditions: Lineweaver-Burk double-reciprocal plot; for mode of PIM-1 kinase inhibition: in the presence of ATP; for Km change / Vmax change: versus control.
T1 sequence (P11309 whole entry): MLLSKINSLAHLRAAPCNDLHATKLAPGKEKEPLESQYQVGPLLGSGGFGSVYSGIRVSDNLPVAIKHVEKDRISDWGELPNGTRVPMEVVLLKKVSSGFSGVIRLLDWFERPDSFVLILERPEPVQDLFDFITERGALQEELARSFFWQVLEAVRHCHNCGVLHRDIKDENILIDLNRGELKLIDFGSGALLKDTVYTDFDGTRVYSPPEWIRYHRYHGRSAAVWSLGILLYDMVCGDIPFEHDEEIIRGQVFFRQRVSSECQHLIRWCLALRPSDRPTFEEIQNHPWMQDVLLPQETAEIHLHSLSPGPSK
Data set [3] concerns the target T1, PIM-1 kinase. Put plainly: In vitro PIM-1 kinase inhibition. In kind it is biochemical. Conditions: from pIC50 and molecular size.
Data set [4] relates to prostate cancer cell line (PC-3). Put plainly: MTT anticancer activity, PC-3. In kind it is cell-based. Conditions: Homo sapiens, 72 h, read-out: PC-3 IC50. Put shortly: as §1
The test system of data set [5] is myeloid leukaemia cell line (NFS-60). As to the kind of experiment: MTT anticancer activity, NFS-60. In kind it is cell-based. Conditions: NFS-60, 72 h, read-out: NFS-60 IC50. The gist of the method:
as §1

For data set [6], the system named is colon cancer cells (Caco-2). As to the kind of experiment: MTT anticancer activity, Caco-2. In kind it is cell-based, human. Conditions: Homo sapiens, Caco-2, 72 h, read-out: Caco-2 IC50. Put shortly: (§2)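 ATCC-sourced Caco-2 colon cancer cells were exposed to test compound for 72 h. Viability was read by microculture MTT, with doxorubicin as reference, and IC50 was derived. Normal human lung fibroblasts (Wi-38) were run in the same 72 h MTT format to obtain IC50 and EC100 for selectivity. Results are mean ± SEM.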

A short description of data set [7]: MTT anticancer activity, Caco-2. In kind it is cell-based, human. The conditions noted are these: human, Caco-2, Caco-2 SI (selectivity index), Wi-38 EC50 divided by Caco-2 IC50. The gist of the method: as §2

pIC50: −log10 of the molar value. Where only a bound is given, the exact number is not on record here.

The pIC50 is the negative decadic logarithm of the IC50, by convention in mol/L. For `CCOc1nc(-c2cccc(O)c2)cc(-c2cc3cc(Cl)ccc3nc2N2CCOCC2)c1C#N` [Compound 4b, 4-(6-Chloro-2-morpholin-4-yl-quinolin-3-yl)-2-ethoxy-6-(3-hydroxyphenyl)pyridine-3-carbonitrile], the negative logarithm of the IC50 (pIC50) in data set [1] was 7.23.
Regarding `CCOc1nc(-c2cccc(O)c2)cc(-c2cc3cc(OC)ccc3nc2N2CCOCC2)c1C#N` [Compound 4c, 2-Ethoxy-6-(3-hydroxyphenyl)-4-(6-methoxy-2-morpholin-4-yl-quinolin-3-yl)pyridine-3-carbonitrile], the “mode of PIM-1 kinase inhibition” value in data set [2] is “both ATP competitive and non-competitive inhibitors”. The Km change entry in data set [2] is “increase”. In addition, the Vmax change result in data set [2] is listed as “reduced”. Besides, the “LE (ligand efficiency), PIM-1 kinase” value in data set [3] is listed as approximately 0.3. Also, the negative-log IC50 (pIC50) in data set [1] is 7.88; in data set [4] it was 8.30; in data set [5] it was 8.22; in data set [6] it was 8.15.
On to `CCCOc1nc(-c2cccc(O)c2)cc(-c2cc3cc(OC)ccc3nc2N2CCOCC2)c1C#N` [Compound 4f, 6-(3-Hydroxyphenyl)-4-(6-methoxy-2-morpholin-4-yl-quinolin-3-yl)-2-propoxypyridine-3-carbonitrile], for which, in data set [2], the “mode of PIM-1 kinase inhibition” value was “both ATP competitive and non-competitive inhibitors”; the Km change entry was “increase”; the Vmax change entry was “reduced”. In data set [3], the “LE (ligand efficiency), PIM-1 kinase” value is approximately 0.3. For the same molecule, the negative logarithm of the IC50 (pIC50) in data set [1] is 7.79. The selectivity ratio at 72 h in data set [7] is not below 1.6.
With `Nc1n[nH]c2nc(-c3cccc(O)c3)cc(-c3cc4ccccc4nc3N3CCOCC3)c12` [Compound 6a, 3-(3-Amino-4-(2-morpholin-4-yl-quinolin-3-yl)-1H-pyrazolo[3,4-b]pyridin-6-yl)phenol], the negative logarithm of the IC50 (pIC50) in data set [1] is 7.18.

The record behind these values is paper PMC10795791 (Journal of Enzyme Inhibition and Medicinal Chemistry, 2024).
